Among the data in ChEMBL document CHEMBL3124901, “Inhibitory effect of a callophycin A derivative on iNOS expression via inhibition of Akt in lipopolysaccharide-stimulated RAW 264.7 cells” (2014) are inhibition values, retold here.

Each structure is given as a SMILES string. The source made the active and inactive calls. The calls are words filed in the database; no cut-off is given here.

Test [1] deals with RAW264.7. Kind of test: Inhibition of PI3K/AKT in mouse RAW264.7 cells assessed as inhibition of LPS-induced iNOS protein expression at 25 uM after 20 hrs by Western blot analysis. It is filed as cell-based. In outline: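 Pretreatment with 25 μM or LY294002 (25 μM), then LPS for 20 h; iNOS protein by Western blot.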
The subject of test [2] is RAW264.7. Briefly: Antiinflammatory activity in LPS-stimulated mouse RAW264.7 cells assessed as inhibition of iNOS protein expression at 50 uM preincubated for 15 mins followed by LPS challenge measured after 20 hrs by Western blot analysis. Type of test: functional, cell-based.

On to `O=c1cc(N2CCOCC2)oc2c(-c3ccccc3)cccc12`, for which, in test [1], the inhibition entry was “Active”.

In the case of `O=C(O)[C@@H]1Cc2c([nH]c3ccccc23)CN1Cc1ccc(O)cc1`, the inhibition result in test [2] was “inactive”.

Take `O=C(O)[C@H]1Cc2c([nH]c3ccccc23)CN1Cc1ccc(O)cc1`: the inhibition entry in test [2] is “inactive”.
